Assay results as given in paper PMC4764508 (Journal of the American Chemical Society, 2015).
Read-outs that look alike come from different tables or passages of the source.

Key:
[1] = cited from earlier work
[2] = Variable temperature 17O NMR: hydration state and water exchange; type: physicochemical; settings: for ΔH^≠: water exchange; for kex^310: water exchange rate at 310 K
Summary of the method: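 Transverse relaxivity of H217O was measured with the Mn complex present across a range of temperatures. The data were fitted to derive water exchange parameters, including kex at 310 K and ΔH, and the Mn-17O hyperfine coupling constant.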

[3] = rat, in vivo
[4] = Mn blood pharmacokinetics and plasma speciation in rats; settings: rat, HPLC-ICP-MS
T1 relaxivity = type: physicochemical; settings: for Relaxivity r1 in pH 7.4 buffer: pH 7.4 Tris buffer
[5] = Biodistribution in rats by ICP-MS; settings: rat, in vivo
in vivo = settings: rat
[6] = tested on: carotid artery thrombus (fibrin); assay: MR imaging of carotid artery thrombosis in a rat model, 1.5T; type: in vivo
Summary of the method: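 In a rat carotid artery thrombosis model, 3D T1-weighted gradient-echo MRI with arterial inflow suppression was run at 1.5T. Scans were taken before and immediately after injection of 10 μmol/kg probe (40 μmol/kg metal) and repeated over 1 h; N=4 per probe. Thrombus-to-muscle and contralateral vessel-to-muscle CNR were followed over time. Thrombosis was confirmed by H&E histology. Error bars are SEM.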

[7] = Mn2+ thermodynamic stability constants by pH-potentiometry; type: physicochemical
Summary of the method: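 The ligand was titrated by pH-potentiometry in the presence of 1 equiv MnCl2 at 25 °C and I = 0.15 M NaCl. KML = [ML]/([M][L]) and KHML = [HML]/([ML][H]). Effective formation constants were derived at pH 7.4. pMn is -log[free Mn] when [M] = [L] = 10 μM.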

[8] = type: physicochemical; settings: 1 mM complex, 25 mM Zn2+, 50 mM pH 6.0 MES buffer, 37 °C, 1.4T
[9] = biological target: bovine serum albumin (BSA) (Bos taurus, UniProt P02769); assay: Protein bound fraction by ultra-filtration; type: in vitro ADME; settings: 150-300 μM solution
[10] = Dynamic MRI clearance kinetics in mice; type: in vivo, balb/C mouse; settings: 60 μmol/kg i.v., monoexponential fit of nSNR vs time
[11] = Protein bound fraction by ultra-filtration; type: in vitro ADME, bovine; settings: 150-300 μM solution
[12] = Mn tissue content by ICP-MS 24h after injection in mice; type: in vivo, mouse
Summary of the method: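 Mice (N=4) received test compound i.v. at 60 μmol/kg. Tissue Mn was measured by ICP-MS at 24 h and compared with endogenous Mn in naive mice (N=4). Results were expressed as nmol/g and as %ID/g. Elevation above baseline was tested at P<0.05.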

[13] = type: physicochemical; settings: from Kcomp determined using CDTA challenge
Summary of the method: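 The conditional stability constant at pH 7.4 came from direct competition of the Mn complex with CDTA, with species monitored by LC-MS. The effective constant was derived from the competition constant Kcomp. pMn was calculated as -log[free Mn] with [M] = [L] = 10 μM.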

[14] = rat, plateau by 35 minutes post injection

Sequence of bovine serum albumin (BSA) (P02769 25-607): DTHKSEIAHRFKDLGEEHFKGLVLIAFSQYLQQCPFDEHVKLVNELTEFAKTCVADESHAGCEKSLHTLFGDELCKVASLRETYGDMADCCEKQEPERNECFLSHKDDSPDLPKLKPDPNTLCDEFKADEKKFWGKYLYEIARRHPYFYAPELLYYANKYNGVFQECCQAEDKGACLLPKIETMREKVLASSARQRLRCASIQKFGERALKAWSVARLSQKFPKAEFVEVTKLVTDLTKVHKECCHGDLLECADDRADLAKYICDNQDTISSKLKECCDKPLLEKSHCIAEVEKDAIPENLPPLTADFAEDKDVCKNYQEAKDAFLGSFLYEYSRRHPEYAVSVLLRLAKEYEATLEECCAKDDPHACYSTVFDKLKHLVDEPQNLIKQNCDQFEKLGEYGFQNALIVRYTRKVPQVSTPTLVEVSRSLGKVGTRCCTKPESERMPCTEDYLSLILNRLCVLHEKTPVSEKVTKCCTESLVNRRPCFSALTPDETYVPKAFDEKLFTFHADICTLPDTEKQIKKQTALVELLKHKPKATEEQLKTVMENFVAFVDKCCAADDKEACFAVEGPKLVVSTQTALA

## O=C([O-])CN1CCN(CC(=O)[O-])CCN(CC(=O)[O-])CCN(CC(=O)[O-])CC1.[Gd+3] [Gd-DOTA]
[1]
  Relaxivity in plasma: 3.6 mM⁻¹ s⁻¹

## CC[C@H](C)[C@H](NC(=O)[C@H](Cc1ccc(O)cc1)NC(=O)[C@@H]1CSSC[C@H](NC(=O)[C@@H](CCC(=O)O)NC(=O)[C@H](Cc2ccc(O)cc2)NC(=O)[C@H](CNC(=O)c2ccc(CN(CC(=O)O)C3CCCCC3N(CC(=O)O)CC(=O)O)nc2)NC(=O)c2ccc(CN(CC(=O)O)C3CCCCC3N(CC(=O)O)CC(=O)O)nc2)C(=O)N2C[C@H](O)C[C@H]2C(=O)N[C@@H](Cc2ccc(O)c(Cl)c2)C(=O)NCC(=O)N[C@@H](CC(C)C)C(=O)N1)C(=O)N[C@@H](CCC(N)=O)C(=O)NCc1ccc(CNC(=O)[C@H](CNC(=O)c2ccc(CN(CC(=O)O)C3CCCCC3N(CC(=O)O)CC(=O)O)nc2)NC(=O)c2ccc(CN(CC(=O)O)C3CCCCC3N(CC(=O)O)CC(=O)O)nc2)cc1 (stereo partly shown) [Mn-FBP]
[2]
  Hydration state (q): 1
  Mn-17O hyperfine coupling constant AO/ħ: 2.82±0.040 ×10^7 rad/s
  ΔH^≠: 9.49 kcal/mol
  kex^310: 1.1±0.04 ×10^8 s^-1
[2]; 37 °C
  Water exchange rate kex: 1.1e+08 s⁻¹
[3]
  Total Mn blood clearance t1/2: 22.6 ± 6.8 min
[4]
  Mn dechelation in blood plasma (Mn speciation): no evidence of Mn dechelation
T1 relaxivity
  Molecular relaxivity relative to per Mn values: 4 fold
T1 relaxivity; 1.4 T, 37 °C
  Relaxivity in human fibrinogen solution compared with buffer: unchanged
T1 relaxivity; 1.4 T, 37 °C, per Mn
  Relaxivity r1 in 4.5% w/v BSA solution: 11.4 mM⁻¹ s⁻¹
  Relaxivity r1 in bovine blood plasma: 10.7 mM⁻¹ s⁻¹
  Relaxivity r1 in pH 7.4 buffer: 8.5 mM^-1s^-1
T1 relaxivity; fibrinogen converted to fibrin gel, 1.4 T, 37 °C, per Mn
  Relaxivity r1 in human fibrin gel: 13.5 mM⁻¹ s⁻¹
T1 relaxivity; human fibrin gel vs buffer
  Increase in relaxivity in the presence of fibrin: 60%
T1 relaxivity; pH 7.4 buffer
  Per Mn relaxivity relative to [Mn(PyC3A)(H2O)]^-: 4 fold
[5]
  Eliminated after 24 hr: > 99%
  Mn in muscle at 24h: 0.02±0.02% of the injected dose per gram tissue
In vivo
  half-life: 23.5 ± 13.4 min
[6]; rat model of arterial thrombosis
  Thrombus enhancement compared with EP-2104R: equivalent thrombus enhancement
[6]; rat, 10 μmol/kg probe
  Increase of thrombus-to-muscle CNR post injection: more than 5 fold
[6]; [14]
  Peak CNR vs. muscle, contralateral vessel: 5.6±1.5
  Peak CNR vs. muscle, thrombus: 32.9±4.0

## O=C(O)CN(CC(=O)O)C1CCCCC1N(CC(=O)O)Cc1ccccn1 (stereo not drawn) [PyC3A, N-picolyl-N,N′,N′-trans-1,2-cyclohexylenediaminetriacetate]
[7]; 1 mM each Mn2+ and PyC3A, 0.15M NaCl, 25 °C
  pH by which complexation is complete: 4.5

## O=C([O-])CN(CCN(CC(=O)[O-])CC(=O)[O-])CCN(CC(=O)[O-])CC(=O)[O-].[Gd+3] [[Gd(DTPA)(H2O)]^2-]
[8]
  Pseudo-first order rate constant of transmetallation: 1.41±0.31 × 10^-2 s^-1
[1]
  Relaxivity in plasma: 4.1 mM⁻¹ s⁻¹

## O.O=C([O-])CN(CC(=O)[O-])C1CCCCC1N(CC(=O)[O-])CC(=O)[O-].[Mn+2] (stereo not shown) [[Mn(CDTA)(H2O)]^2-]
[8]
  Pseudo-first order rate constant of transmetallation: 1.10±0.01 × 10^-3 s^-1

## O.O=C([O-])CN(CC(=O)[O-])C1CCCCC1N(CC(=O)[O-])Cc1ccccn1.[Mn+2] (stereo not shown) [[Mn(PyC3A)(H2O)]^-]
[2]
  Hydration state (q): 1
  Mn-17O hyperfine coupling constant AO/ħ: 2.87±0.080 ×10^7 rad/s
  ΔH^≠: 8.89 kcal/mol
  kex^310: 1.0±0.02 ×10^8 s^-1
[8]
  Pseudo-first order rate constant of transmetallation: 6.76±0.03 × 10^-4 s^-1
[9]
  Fraction protein bound in 4.5% w/v BSA solution: 1-5%
T1 relaxivity; 1.4 T, 37 °C, per Mn
  Relaxivity r1 in 4.5% w/v BSA solution: 3.4 mM⁻¹ s⁻¹
  Relaxivity r1 in bovine blood plasma: 3.8 mM⁻¹ s⁻¹
  Relaxivity r1 in pH 7.4 buffer: 2.1 mM^-1s^-1
[10]
  Blood clearance t1/2: 7.8 ± 3.0 min
[7]; Mn(II) complex, pH-potentiometry, 25 °C, I = 0.15 M NaCl
  logKML: 14.14
[7]; from potentiometric titration, 25 °C, 0.15 M NaCl
  logKpH 7.4 (effective formation constant at pH 7.4): 11.34
[7]; pH 7.4
  Stability relative to [Mn(DPDP)]^3- at pH 7.4: > 10^5 times
[11]
  Fraction protein bound in plasma: 1-5%
[12]
  Elimination by 24h: > 99%
  Injected dose remaining in the body at 24 hours: less than 1%
[12]; 60 μmol/kg i.v., ICP-MS
  Mn levels in all other tissues at 24h vs naïve mice: not elevated above endogenous basal levels
  Mn remaining in liver and kidneys at 24h: < 0.05 %ID/g
[13]
  logKpH 7.4 (effective formation constant at pH 7.4): 11.40
